Results as given in PMC7701984 (Journal of medicinal chemistry, 2019).
Marks after values point to notes of the source that are not given here. Values belong to the compound of their own block, whether it stands above or below them.

Assays:
[1] = molecular target: wt-BFI domain of BTN3A1 (Homo sapiens, UniProt O00481); assay: GDP-BODIPY fluorescence polarization competitive binding assay, wt-BFI; conditions: n ≥ 3
[2] = molecular target: BTN3A1 BFI(R448A) (Homo sapiens, UniProt O00481, R448A); assay: GDP-BODIPY fluorescence polarization competitive binding assay, BFI; conditions: n ≥ 3
BTN3A1 BFI(R448A), sequence (O00481 272-513 R448A limits assumed): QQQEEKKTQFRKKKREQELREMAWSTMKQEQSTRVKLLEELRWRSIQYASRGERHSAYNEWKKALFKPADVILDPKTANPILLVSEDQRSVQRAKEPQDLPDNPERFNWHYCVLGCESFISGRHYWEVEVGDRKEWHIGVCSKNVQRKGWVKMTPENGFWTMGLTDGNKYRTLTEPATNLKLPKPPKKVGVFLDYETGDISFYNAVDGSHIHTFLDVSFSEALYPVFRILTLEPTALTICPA

[3] = molecular target: BTN3A1 BFI(M424A) (Homo sapiens, UniProt O00481, M424A); assay: as above; conditions: n ≥ 3, ambiguous, approximate slope estimated by GraphPad
BTN3A1 BFI(M424A), sequence (O00481 272-513 M424A limits assumed): as the sequence (O00481 272-513 R448A limits assumed) above, with M153A, A177R counted along it

[4] = tested on: Vγ9Vδ2 T cells; assay: Vγ9Vδ2 T cell proliferation assay; format: cell-based, human; conditions: for T cell expansion above non-stimulated baseline: positive controls at 0.1 μM; for signs of Vγ9Vδ2 T cell stimulation: proliferation assay, Supplemental Figure S1C–D
[5] = molecular target: BTN3A1 BFI(R499A) (Homo sapiens, UniProt O00481, R499A); assay: GDP-BODIPY fluorescence polarization competitive binding assay, BFI; conditions: n ≥ 3
BTN3A1 BFI(R499A), sequence (O00481 272-513 R499A limits assumed): as the sequence (O00481 272-513 R448A limits assumed) above, with A177R, R228A counted along it

[6] = molecular target: BTN3A1 BFI(R442A) (Homo sapiens, UniProt O00481, R442A); assay: as above; conditions: n ≥ 3
BTN3A1 BFI(R442A), sequence (O00481 272-513 R442A limits assumed): as the sequence (O00481 272-513 R448A limits assumed) above, with R171A, A177R counted along it

[7] = molecular target: BTN3A1 BFI(W421A) (Homo sapiens, UniProt O00481, W421A); assay: as above; conditions: n ≥ 3
BTN3A1 BFI(W421A), sequence (O00481 272-513 W421A limits assumed): as the sequence (O00481 272-513 R448A limits assumed) above, with W150A, A177R counted along it

[8] = molecular target: BFI; conditions: read-out: ITC Kd for BFI; previous ITC experiments; cited from earlier work
[9] = tested on: Human PBMCs containing naïve Vγ9Vδ2 T cells; assay: IFN-γ production of PBMCs by ELISA; format: cell-based; conditions: for EC50: Homo sapiens, PBMC, 48 h, read-out: IFN-γ EC50 (μM) with 95% CI
[10] = tested on: Vγ9Vδ2 T cells; conditions: read-out: Proliferation EC50 (μM) with 95% CI; footnote a; ref Hsiao 2014; cited from earlier work
[11] = molecular target: BTN3A1; conditions: previously reported ITC experiments; no reference given; cited from earlier work
[12] = tested on: peripheral blood mononuclear cells (PBMCs); assay: Ligand uptake: disappearance of prodrug from media incubated with PBMCs; format: in vitro ADME; conditions: 10 μM with PBMCs, 24 hours, 37 °C
In short: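 PBMCs at 1,000,000 cells/mL in T cell media were incubated at 37 °C with test prodrug at 10 μM final, or with media alone. Samples were taken at 0, 6, 24 and 48 h and spun. The supernatant was mixed with acetonitrile, re-spun and stored at −20 °C. UPLC-MS used a C18 column with a 25–80% acetonitrile gradient over 8 min. The integrated molecular-ion signal was expressed relative to t = 0.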

[13] = dose-response, 48 hours, concentration not given

wt-BFI domain of BTN3A1, sequence (O00481 272-513 limits assumed): as the sequence (O00481 272-513 R448A limits assumed) above, with A177R counted along it

Probe displacement (mP) range with 95% CI [1]: 30.6 (25 – 36) mP | Probe displacement (mP) range with 95% CI [2]: 26.2 (12 – 40) mP | Probe displacement (mP) range with 95% CI [3]: 59.1^a (38 – 81) ^* mP | Probe displacement (mP) range with 95% CI [5]: 55.0 (21 – 78) ^* mP | Probe displacement (mP) range with 95% CI [6]: 19.4 (13 – 26) mP | Probe displacement (mP) range with 95% CI [7]: 56.7 (40 – 73) ^* mP
SMILES: C/C(=C\COP(=O)(O)OP(=O)(O)O)CO [Compound 1, (E)-4-hydroxy-3-methyl-but-2-enyl diphosphate]
T cell expansion above non-stimulated baseline [4]: significantly expanded T cells | Kd [8]: 2360 nM

SMILES: O=P(O)(O)C(O)(Cn1ccnc1)P(=O)(O)O [Compound 4, zoledronate]
stimulation of IFN-γ production [9, 13]: Neither zoledronate (4) nor sodium diphosphate stimulated IFN-γ production

SMILES: C/C(=C\CCP(=O)(O)O)CO [Compound 5]
EC50 [10]: 4 µM | ITC dissociation constant (Kd) [11]: not calculable

parent ion detected in media relative to t = 0 [12]: less than 1%
SMILES: C/C(=C\CCP(=O)(OCOC(=O)C(C)(C)C)OCOC(=O)C(C)(C)C)CO [Compound 6]
T cell expansion above non-stimulated baseline [4]: significantly expanded T cells

SMILES: C/C(=C\CCP(=O)(O)CP(=O)(O)O)CO [Compound 7]
stimulation of IFN-γ production at 100 μM ([9]; 100 μM, 48 hours): did stimulate IFN-γ production | EC50 [9]: > 100 µM

SMILES: C/C(=C\CCP(=O)(CP(=O)(OCOC(=O)C(C)(C)C)OCOC(=O)C(C)(C)C)OCOC(=O)C(C)(C)C)CO (centres unmarked) [Compound 8]
IFN-γ potency of prodrug 8 relative to its salt 7 [9]: 100 times | EC50 [9]: > 1 µM

parent ion detected in media relative to t = 0 [12]: less than 1%
SMILES: C/C(=C\CCCCP(=O)(OCOC(=O)C(C)(C)C)OCOC(=O)C(C)(C)C)CO [Compound 11, (E)-(((7-hydroxy-6-methylhept-5-en-1-yl)phosphoryl)bis(oxy))bis(methylene) bis(2,2-dimethylpropanoate)]
stimulation of T cell proliferation ([4]; concentrations up to 100 μM): neither prodrug 11 nor salt 10 (Supplemental Figure S1B) stimulated T cell proliferation | stimulation of IFN-γ production ([9]; concentrations up to 100 μM, 48 hours): did not stimulate

SMILES: CC(C)=CCCCCP(=O)(OCOC(=O)C(C)(C)C)OCOC(=O)C(C)(C)C [Compound 14, (((6-Methylhept-5-en-1-yl)phosphoryl)bis(oxy))bis(methylene) bis(2,2-dimethylpropanoate)]
signs of Vγ9Vδ2 T cell stimulation [4]: neither intermediate 14 nor 15 displayed signs of Vγ9Vδ2 T cell stimulation

SMILES: COP(=O)(CCCC/C=C(\C)CO)OC [Compound 15, Dimethyl (E)-(7-hydroxy-6-methylhept-5-en-1-yl) phosphonate]
signs of Vγ9Vδ2 T cell stimulation [4]: neither intermediate 14 nor 15 displayed signs of Vγ9Vδ2 T cell stimulation

SMILES: O=P([O-])([O-])OP(=O)([O-])[O-].[Na+].[Na+].[Na+].[Na+] [NaPP, sodium diphosphate]
stimulation of IFN-γ production [9, 13]: Neither zoledronate (4) nor sodium diphosphate stimulated IFN-γ production
